Assay [1] addresses Neuroblast differentiation-associated protein AHNAK (Homo sapiens) (UniProt Q09666). As to the kind of experiment: Binding affinity to AHNAK in human NCI-H23 cells at 1 uM by mass spectrometry based pull down assay. The assay is classed as cell-based. In outline:
(§1)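 NCI-H23 or NCI-H358 cells were grown and lysed. Lysates were incubated overnight at 4 °C with 1 μM biotinylated covalent probe or DMSO, then pulled down on streptavidin beads. Proteins were run on polyacrylamide gels and stained with Coomassie. Bands were excised, digested and identified by mass spectrometry.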

In assay [2] the target is E3 ubiquitin-protein ligase TRIM33 (Homo sapiens) (UniProt Q9UPN9). As to the kind of experiment: Binding affinity to TRIM33 in human NCI-H23 cells at 1 uM by mass spectrometry based pull down assay. The assay is classed as cell-based.
Assay [3] addresses Probable ATP-dependent RNA helicase DDX6 (Homo sapiens) (UniProt P26196). As to the kind of experiment: Binding affinity to DDX6 in human NCI-H23 cells at 1 uM by mass spectrometry based pull down assay. The assay is classed as cell-based.
Assay [4] has as its target T1, 80S Ribosome (Homo sapiens) (UniProt P08865+P42677+P62753+P15880+P23396+P61247+P62701+P22090+P46782+P62081+P62241+P46781+P46783+P62280+P25398+P62277+P62263+P62841+P62244+P62249+P08708+P62269+P39019+P60866+P63220+P62266+P62847+P62851+P62854+P62979+P62857+P62273+P62861+P39023+P36578+P46777+Q02878+P18124+P62424+P62917+P32969+P27635+P62906+P62913+P30050+P26373+P40429+P50914+P61313+P18621+Q07020+Q02543+P84098+P46778+P35268+P62829+P62750+P83731+P61254+P61353+P46776+P46779+P47914+P62888+P62899+P62910+P49207+P42766+P18077+Q9Y3U8+P83881+P61927+P61513+P63173+P62891+P62945+P05388+P05386). As to the kind of experiment: Binding affinity to RPL28 in human NCI-H23 cells at 1 uM by mass spectrometry based pull down assay. The assay is classed as cell-based.

The target in assay [5] is Ubiquitin-like modifier-activating enzyme 1 (Homo sapiens) (UniProt P22314). As to the kind of experiment: Binding affinity to UBA1 in human NCI-H23 cells at 1 uM by mass spectrometry based pull down assay. The assay is classed as cell-based.
In assay [6] the target is Alpha-2-HS-glycoprotein (Homo sapiens) (UniProt P02765). Kind of assay: Binding affinity to AHSG in human NCI-H358 cells at 1 uM by mass spectrometry based pull down assay. The assay is classed as cell-based. In outline:
as §1

The target in assay [7] is HCLS1-associated protein X-1 (Homo sapiens) (UniProt O00165). As to the kind of experiment: Binding affinity to HAX1 in human NCI-H358 cells at 1 uM by mass spectrometry based pull down assay. The assay is classed as cell-based.
Assay [8] has as its target Actin-related protein 2/3 complex subunit 2 (Homo sapiens) (UniProt O15144). As to the kind of experiment: Binding affinity to ARPC2 in human NCI-H358 cells at 1 uM by mass spectrometry based pull down assay. The assay is classed as cell-based.
The target of assay [9] is Actin-related protein 3 (Homo sapiens) (UniProt P61158). As to the kind of experiment: Binding affinity to ACTR3 in human NCI-H358 cells at 1 uM by mass spectrometry based pull down assay. The assay is classed as cell-based. In outline: as §1
For assay [10], the target named is Mitogen-activated protein kinase kinase kinase 20 (Homo sapiens) (UniProt Q9NYL2). Kind of assay: Binding affinity to ZAK in human NCI-H358 cells at 1 uM by mass spectrometry based pull down assay. The assay is classed as cell-based.
The target of assay [11] is Proteasome activator complex subunit 1 (Homo sapiens) (UniProt Q06323). As to the kind of experiment: Binding affinity to PSME1 in human NCI-H358 cells at 1 uM by mass spectrometry based pull down assay. The assay is classed as cell-based.
Assay [12] concerns the target Peroxiredoxin-6 (Homo sapiens) (UniProt P30041). As to the kind of experiment: Binding affinity to PRDX6 in human NCI-H358 cells at 1 uM by mass spectrometry based pull down assay. The assay is classed as cell-based.
Assay [13] has as its target Ribosomal protein S6 kinase alpha-1 (Homo sapiens) (UniProt Q15418). As to the kind of experiment: Binding affinity to RPS6KA1 in human NCI-H358 cells at 1 uM by mass spectrometry based pull down assay. The assay is classed as cell-based.
Assay [14] concerns the target Inter-alpha-trypsin inhibitor heavy chain H2 (Homo sapiens) (UniProt P19823). Kind of assay: Binding affinity to ITIH2 in human NCI-H358 cells at 1 uM by mass spectrometry based pull down assay. The assay is classed as cell-based.
For assay [15], the target named is Glycogen synthase kinase-3 beta (Homo sapiens) (UniProt P49841). Kind of assay: Binding affinity to GSK3B in human NCI-H358 cells at 1 uM by mass spectrometry based pull down assay. The assay is classed as cell-based.
The target of assay [16] is Small proline-rich protein 3 (Homo sapiens) (UniProt Q9UBC9). As to the kind of experiment: Binding affinity to SPRR3 in human NCI-H358 cells at 1 uM by mass spectrometry based pull down assay. The assay is classed as cell-based.
For assay [17], the target named is Deoxyuridine 5'-triphosphate nucleotidohydrolase, mitochondrial (Homo sapiens) (UniProt P33316). Kind of assay: Binding affinity to DUT in human NCI-H358 cells at 1 uM by mass spectrometry based pull down assay. The assay is classed as cell-based.
Assay [18] addresses MAP kinase-interacting serine/threonine-protein kinase 2 (Homo sapiens) (UniProt Q9HBH9). As to the kind of experiment: Binding affinity to MKNK2 in human NCI-H358 cells at 1 uM by mass spectrometry based pull down assay. The assay is classed as cell-based.
For assay [19], the target named is Fructose-bisphosphate aldolase C (Homo sapiens) (UniProt P09972). As to the kind of experiment: Binding affinity to ALDOC in human NCI-H358 cells at 1 uM by mass spectrometry based pull down assay. The assay is classed as cell-based.
In assay [20] the target is Importin subunit alpha-1 (Homo sapiens) (UniProt P52292). Kind of assay: Binding affinity to KPNA2 in human NCI-H358 cells at 1 uM by mass spectrometry based pull down assay. The assay is classed as cell-based.
Assay [21] has as its target T1, 80S Ribosome (Homo sapiens). As to the kind of experiment: Binding affinity to RPS9 in human NCI-H358 cells at 1 uM by mass spectrometry based pull down assay. The assay is classed as cell-based.
Assay [22] has as its target Heterogeneous nuclear ribonucleoprotein D0 (Homo sapiens) (UniProt Q14103). As to the kind of experiment: Binding affinity to HNRNPD in human NCI-H358 cells at 1 uM by mass spectrometry based pull down assay. The assay is classed as cell-based.
Assay [23] concerns the target Vesicle-trafficking protein SEC22b (Homo sapiens) (UniProt O75396). As to the kind of experiment: Binding affinity to SEC22B in human NCI-H358 cells at 1 uM by mass spectrometry based pull down assay. The assay is classed as cell-based.
For assay [24], the target named is BMP-2-inducible protein kinase (Homo sapiens) (UniProt Q9NSY1). As to the kind of experiment: Inhibition of human BIKE (34 to 329 residues) expressed in bacterial expression system assessed as enzyme activity at 10 uM by KINOMEScan assay relative to control. On the set-up: scale not given: the % may be the effect or the level left. In outline:
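In vitro ATP-site competition binding assay (KinomeScan) across a panel of 456 kinases. Compound was tested at 1 and 10 μM. The read-out is the binding inhibition score relative to control.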

In assay [25] the target is Vascular endothelial growth factor receptor 2 (Homo sapiens) (UniProt P35968). As to the kind of experiment: Inhibition of human VEGFR2 (787 to 1253 residues) expressed in mammalian expression system assessed as enzyme activity at 10 uM by KINOMEScan assay relative to control. Details: scale not given: the % may be the effect or the level left. In outline:
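In vitro ATP-site competition binding assay across a panel of 456 kinases, with compound tested at 1 and 10 μM.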

Each structure is given as a SMILES string. Calls of active or inactive are those of the source. The calls are words filed in the database; no cut-off is given here.

Two molecules from ChEMBL document CHEMBL4118021, “Studies of TAK1-centered polypharmacology with novel covalent TAK1 inhibitors” (Bioorg Med Chem, 2017) can be followed below.

Chain of Peroxiredoxin-6 (Homo sapiens) (P30041 whole entry): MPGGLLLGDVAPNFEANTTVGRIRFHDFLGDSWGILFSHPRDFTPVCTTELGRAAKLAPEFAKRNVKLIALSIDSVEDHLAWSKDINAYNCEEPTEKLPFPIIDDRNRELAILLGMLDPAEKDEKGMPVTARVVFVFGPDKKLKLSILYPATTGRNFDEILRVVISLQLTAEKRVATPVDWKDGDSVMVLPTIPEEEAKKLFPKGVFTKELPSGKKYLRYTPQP
Chain of Vascular endothelial growth factor receptor 2 (Homo sapiens) (P35968 whole entry, the tested form may be a part): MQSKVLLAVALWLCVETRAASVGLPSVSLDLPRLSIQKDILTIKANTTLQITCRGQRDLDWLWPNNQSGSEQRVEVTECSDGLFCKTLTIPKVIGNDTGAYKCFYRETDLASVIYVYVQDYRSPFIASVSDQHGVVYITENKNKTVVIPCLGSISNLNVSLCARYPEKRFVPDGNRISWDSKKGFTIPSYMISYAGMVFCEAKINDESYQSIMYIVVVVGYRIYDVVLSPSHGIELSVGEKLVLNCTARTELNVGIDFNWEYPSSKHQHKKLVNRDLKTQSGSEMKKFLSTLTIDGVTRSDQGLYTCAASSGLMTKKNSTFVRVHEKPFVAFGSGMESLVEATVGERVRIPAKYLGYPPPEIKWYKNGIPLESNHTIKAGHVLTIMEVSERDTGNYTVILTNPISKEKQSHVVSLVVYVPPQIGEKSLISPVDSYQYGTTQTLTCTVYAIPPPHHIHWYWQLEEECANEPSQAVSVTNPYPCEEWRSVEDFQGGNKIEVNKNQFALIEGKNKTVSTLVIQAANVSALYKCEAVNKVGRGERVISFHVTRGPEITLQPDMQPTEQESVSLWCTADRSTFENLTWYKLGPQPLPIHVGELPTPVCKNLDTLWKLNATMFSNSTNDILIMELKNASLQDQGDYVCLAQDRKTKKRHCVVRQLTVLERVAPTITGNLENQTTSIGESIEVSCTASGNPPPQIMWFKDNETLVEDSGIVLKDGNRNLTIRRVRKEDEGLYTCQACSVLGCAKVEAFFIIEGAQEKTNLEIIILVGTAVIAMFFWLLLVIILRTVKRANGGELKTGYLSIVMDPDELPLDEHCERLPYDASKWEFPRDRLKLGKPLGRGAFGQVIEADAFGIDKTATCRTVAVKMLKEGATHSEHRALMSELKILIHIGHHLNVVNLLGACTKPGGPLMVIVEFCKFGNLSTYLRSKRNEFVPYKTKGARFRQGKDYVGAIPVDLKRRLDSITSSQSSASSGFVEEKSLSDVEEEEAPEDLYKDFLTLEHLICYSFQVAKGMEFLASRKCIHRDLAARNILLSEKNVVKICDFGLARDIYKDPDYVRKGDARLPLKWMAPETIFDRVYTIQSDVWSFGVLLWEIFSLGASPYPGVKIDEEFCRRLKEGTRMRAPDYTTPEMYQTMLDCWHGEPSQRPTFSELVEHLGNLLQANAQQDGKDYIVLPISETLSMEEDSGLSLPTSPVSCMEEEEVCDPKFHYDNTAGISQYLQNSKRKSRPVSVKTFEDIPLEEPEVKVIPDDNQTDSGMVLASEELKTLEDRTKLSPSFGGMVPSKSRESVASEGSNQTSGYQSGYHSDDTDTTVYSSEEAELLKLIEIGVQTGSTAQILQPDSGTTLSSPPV
Chain of Heterogeneous nuclear ribonucleoprotein D0 (Homo sapiens) (Q14103 whole entry): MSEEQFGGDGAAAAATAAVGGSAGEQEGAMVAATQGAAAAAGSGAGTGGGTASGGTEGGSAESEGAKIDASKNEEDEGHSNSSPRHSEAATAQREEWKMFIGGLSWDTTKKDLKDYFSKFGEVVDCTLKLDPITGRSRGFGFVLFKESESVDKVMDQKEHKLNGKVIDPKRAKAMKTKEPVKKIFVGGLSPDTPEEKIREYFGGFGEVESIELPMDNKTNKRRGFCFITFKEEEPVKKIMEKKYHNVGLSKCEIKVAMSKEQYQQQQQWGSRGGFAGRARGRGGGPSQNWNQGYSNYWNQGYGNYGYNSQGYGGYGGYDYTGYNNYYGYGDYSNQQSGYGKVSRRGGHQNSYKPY
Chain of Deoxyuridine 5'-triphosphate nucleotidohydrolase, mitochondrial (Homo sapiens) (P33316 whole entry): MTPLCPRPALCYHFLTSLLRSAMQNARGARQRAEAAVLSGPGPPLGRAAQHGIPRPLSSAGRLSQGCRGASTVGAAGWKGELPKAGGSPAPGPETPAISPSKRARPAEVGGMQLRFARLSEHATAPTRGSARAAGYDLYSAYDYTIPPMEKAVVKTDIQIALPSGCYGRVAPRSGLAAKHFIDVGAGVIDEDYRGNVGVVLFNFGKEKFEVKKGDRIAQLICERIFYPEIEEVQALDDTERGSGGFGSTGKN
Chain of Proteasome activator complex subunit 1 (Homo sapiens) (Q06323 whole entry, one chain of several): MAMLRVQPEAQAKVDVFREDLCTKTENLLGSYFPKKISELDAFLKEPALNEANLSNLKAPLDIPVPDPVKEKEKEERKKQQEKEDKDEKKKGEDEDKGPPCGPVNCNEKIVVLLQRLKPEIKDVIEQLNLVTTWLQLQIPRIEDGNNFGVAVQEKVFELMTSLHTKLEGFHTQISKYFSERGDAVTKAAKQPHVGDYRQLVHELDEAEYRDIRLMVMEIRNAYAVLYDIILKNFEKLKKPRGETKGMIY
Chain of Small proline-rich protein 3 (Homo sapiens) (Q9UBC9 whole entry): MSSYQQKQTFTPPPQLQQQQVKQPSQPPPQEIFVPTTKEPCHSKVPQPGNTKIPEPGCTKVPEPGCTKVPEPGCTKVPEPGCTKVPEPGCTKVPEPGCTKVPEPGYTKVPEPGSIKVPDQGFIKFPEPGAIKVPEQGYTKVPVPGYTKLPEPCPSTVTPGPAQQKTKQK
Chain of Ribosomal protein S6 kinase alpha-1 (Homo sapiens) (Q15418 whole entry): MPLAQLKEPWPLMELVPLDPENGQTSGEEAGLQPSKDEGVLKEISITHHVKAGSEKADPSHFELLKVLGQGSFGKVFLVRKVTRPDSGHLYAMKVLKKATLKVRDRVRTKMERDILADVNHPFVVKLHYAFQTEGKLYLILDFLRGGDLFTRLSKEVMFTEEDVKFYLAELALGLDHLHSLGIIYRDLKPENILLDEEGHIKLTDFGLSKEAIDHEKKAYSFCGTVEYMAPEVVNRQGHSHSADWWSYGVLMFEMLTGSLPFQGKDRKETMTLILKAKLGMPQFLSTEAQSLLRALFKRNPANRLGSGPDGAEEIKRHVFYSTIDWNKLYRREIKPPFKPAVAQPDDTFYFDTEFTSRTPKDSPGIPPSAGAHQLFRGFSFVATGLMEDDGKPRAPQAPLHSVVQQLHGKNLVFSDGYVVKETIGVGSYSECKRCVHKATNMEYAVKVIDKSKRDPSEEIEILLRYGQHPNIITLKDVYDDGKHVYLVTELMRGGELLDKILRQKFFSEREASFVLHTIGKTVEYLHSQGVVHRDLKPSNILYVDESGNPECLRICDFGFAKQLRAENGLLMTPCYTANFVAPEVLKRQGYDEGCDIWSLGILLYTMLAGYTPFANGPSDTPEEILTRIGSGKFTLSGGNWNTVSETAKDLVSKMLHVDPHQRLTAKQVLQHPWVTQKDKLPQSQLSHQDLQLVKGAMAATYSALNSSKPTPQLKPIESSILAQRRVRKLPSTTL
Chain of BMP-2-inducible protein kinase (Homo sapiens) (Q9NSY1 whole entry, looked up, the tested form may be a part): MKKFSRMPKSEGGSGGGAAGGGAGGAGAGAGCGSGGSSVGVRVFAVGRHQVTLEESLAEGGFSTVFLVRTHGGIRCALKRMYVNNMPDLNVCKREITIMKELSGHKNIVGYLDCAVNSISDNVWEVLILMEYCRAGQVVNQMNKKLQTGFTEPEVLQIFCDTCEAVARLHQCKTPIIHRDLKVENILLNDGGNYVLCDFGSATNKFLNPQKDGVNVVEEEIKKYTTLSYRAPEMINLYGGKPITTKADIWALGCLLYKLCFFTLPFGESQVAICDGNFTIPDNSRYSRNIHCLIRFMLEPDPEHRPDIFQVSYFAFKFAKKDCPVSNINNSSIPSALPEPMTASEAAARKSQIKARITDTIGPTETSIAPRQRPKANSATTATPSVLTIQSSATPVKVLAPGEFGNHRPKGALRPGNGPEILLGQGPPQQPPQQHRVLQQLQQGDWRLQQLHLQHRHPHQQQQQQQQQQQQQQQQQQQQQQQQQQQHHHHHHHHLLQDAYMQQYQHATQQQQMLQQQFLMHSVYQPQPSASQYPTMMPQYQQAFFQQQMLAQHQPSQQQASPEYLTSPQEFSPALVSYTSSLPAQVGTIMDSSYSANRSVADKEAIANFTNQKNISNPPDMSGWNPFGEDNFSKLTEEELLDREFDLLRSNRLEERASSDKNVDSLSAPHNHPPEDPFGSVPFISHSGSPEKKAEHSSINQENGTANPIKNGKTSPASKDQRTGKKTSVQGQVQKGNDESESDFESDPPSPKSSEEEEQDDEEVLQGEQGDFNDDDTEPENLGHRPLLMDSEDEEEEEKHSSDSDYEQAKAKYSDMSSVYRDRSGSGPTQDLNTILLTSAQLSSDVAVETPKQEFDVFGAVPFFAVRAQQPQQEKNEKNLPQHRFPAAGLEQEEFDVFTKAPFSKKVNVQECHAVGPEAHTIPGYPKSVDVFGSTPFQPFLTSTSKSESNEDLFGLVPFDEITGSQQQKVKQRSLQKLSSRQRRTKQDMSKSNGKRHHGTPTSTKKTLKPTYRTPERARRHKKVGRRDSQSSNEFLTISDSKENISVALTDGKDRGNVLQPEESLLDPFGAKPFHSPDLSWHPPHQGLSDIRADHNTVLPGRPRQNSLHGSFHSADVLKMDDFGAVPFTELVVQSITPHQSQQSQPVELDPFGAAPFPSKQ
Chain of Glycogen synthase kinase-3 beta (Homo sapiens) (P49841 whole entry, looked up): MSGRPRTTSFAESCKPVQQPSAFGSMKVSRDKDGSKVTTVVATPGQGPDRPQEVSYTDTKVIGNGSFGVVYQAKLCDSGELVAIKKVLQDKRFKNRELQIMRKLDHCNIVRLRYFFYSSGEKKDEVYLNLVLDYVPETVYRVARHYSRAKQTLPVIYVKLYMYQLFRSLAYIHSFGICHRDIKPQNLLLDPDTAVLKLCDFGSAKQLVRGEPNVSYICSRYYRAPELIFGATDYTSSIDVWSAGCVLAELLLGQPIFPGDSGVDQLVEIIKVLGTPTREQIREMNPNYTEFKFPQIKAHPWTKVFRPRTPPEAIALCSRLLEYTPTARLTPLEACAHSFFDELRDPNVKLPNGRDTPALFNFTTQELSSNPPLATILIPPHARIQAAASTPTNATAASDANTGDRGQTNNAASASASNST

Consider `C=CC(=O)Nc1ccccc1Nc1nc(Nc2ccc(N3CCN(CCOCCOCCOCCNC(=O)CCCC[C@@H]4SC[C@@H]5NC(=O)N[C@@H]54)CC3)cc2)ncc1Cl`, for which the outcome in [1], in assay [2], in assay [3], in [4], in assay [5] and in assay [6] was Active. The result in assay [7], in assay [8], in assay [9], in [10], in assay [11] and in assay [12] was Active. For the same molecule, the outcome in assay [13], in [14], in [15], in assay [16], in [17] and in [18] was Active. Also, the result in [19], in [20], in assay [21], in assay [22] and in [23] was Active.

Turning to `COc1cc(O)c2c(c1)/C=C/C[C@H](O)[C@H](O)C(=O)/C=C\C[C@H](C)OC2=O`, the Activity in [24] was determined as 3.8%; in assay [25], 5.2%.
